The text below walks through data of ChEMBL document CHEMBL1127749 (J Med Chem, 1994).

Each structure is given as a SMILES string. Where only a bound is given, the exact number is not on record here.

Assay [1] addresses Muscarinic acetylcholine receptor. The assay can be described thus: In vitro binding affinity for muscarinic receptor by displacing [3H]quinuclidinyl benzilate binding on rat brain homogenate. The format is tissue-based. The method in brief:
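Two concentration–response curves, five concentrations covering 3 decades, triplicates. IC50 estimated from hand-drawn log concentration–response curves and converted to Ki with Cheng–Prusoff equation.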

In assay [2] the target is T1, Muscarinic acetylcholine receptor M1 (Rattus norvegicus, UniProt P08482).
T1 sequence (P08482 whole entry): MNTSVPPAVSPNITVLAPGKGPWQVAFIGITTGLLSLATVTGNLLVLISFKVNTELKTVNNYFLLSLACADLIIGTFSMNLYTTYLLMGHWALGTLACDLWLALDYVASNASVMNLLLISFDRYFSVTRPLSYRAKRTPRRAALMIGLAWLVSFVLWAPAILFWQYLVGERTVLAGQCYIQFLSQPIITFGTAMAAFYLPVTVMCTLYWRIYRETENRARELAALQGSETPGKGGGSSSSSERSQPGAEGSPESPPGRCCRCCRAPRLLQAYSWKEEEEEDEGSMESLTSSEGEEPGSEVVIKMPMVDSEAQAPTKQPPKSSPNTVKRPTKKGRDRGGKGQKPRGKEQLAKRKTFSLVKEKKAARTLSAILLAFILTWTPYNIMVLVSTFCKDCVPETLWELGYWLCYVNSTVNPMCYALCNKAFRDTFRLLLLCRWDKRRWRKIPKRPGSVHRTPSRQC
Put plainly: M1 agonist activity estimated by rat superior cervical ganglion depolarization. The format is functional, tissue-based.

Assay [3] deals with Muscarinic acetylcholine receptor. The assay can be described thus: In vitro binding affinity for muscarinic receptor by displacing [3H]quinuclidinyl benzilate binding on rat brain stem homogenate. The format is tissue-based. A digest of the protocol:
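Two full curves, five test concentrations over 3 decades in triplicate. Hand-drawn log curves gave IC50; Ki by Cheng–Prusoff.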

Assay [4] has the same target. The assay can be described thus: In vitro binding affinity for muscarinic receptor by displacing [3H]oxotremorine-M binding on rat brain homogenate. It is filed as tissue-based. A digest of the protocol:
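Duplicate full curves of five drug concentrations over 3 decades, triplicate points. IC50 taken from hand-drawn log curves; Ki via Cheng–Prusoff.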

Assay [5] addresses T1, Muscarinic acetylcholine receptor M1. The assay can be described thus: In vitro binding affinity for muscarinic M1 receptor by displacing [3H]pirenzepine binding on rat brain homogenate. It is filed as tissue-based. The method in brief:
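Two complete curves, five test concentrations spanning 3 decades, each in triplicate. IC50 read from hand-drawn log concentration–response curves, converted to Ki by Cheng–Prusoff.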

The species named for assay [6] is Rattus norvegicus. Put plainly: Ratio of binding affinity at [3H]quinuclidinyl benzilate binding on rat brain homogenate to [3H]- Oxotremorine-M binding on rat brain homogenate. It is filed as functional. A digest of the protocol:
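Ago ratio computed as Ki from [³H]QNB binding to whole rat brain homogenate divided by Ki from [³H]oxotremorine-M binding to whole rat brain homogenate.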

Assay [7] addresses Muscarinic acetylcholine receptor M3 (Cavia porcellus).
The target in assay [8] is Muscarinic acetylcholine receptor M2 (Cavia porcellus). The assay can be described thus: M2 agonist activity estimated by depression of isolated guinea pig left atrium.
The species entered for assay [9] is Rattus norvegicus. Put plainly: Ratio of binding affinity at [3H]quinuclidinyl benzilate binding on rat brain stem homogenate to [3H]pirenzepine binding on rat brain homogenate.
The target of assay [10] is Muscarinic acetylcholine receptor M2 (Mus musculus) (UniProt Q9ERZ4). The assay can be described thus: In vivo determination of peripheral M2 receptor mediated tremor, cholinergic side effect.
Assay [11] has the same target. The assay can be described thus: In vivo determination of peripheral M2 receptor mediated salivation, cholinergic side effect.
Assay [12] has the same target. The assay can be described thus: In vivo determination of peripheral M2 receptor mediated hypothermia, cholinergic side effect.
Assay [13] concerns the target T2, Muscarinic acetylcholine receptor M3 (Cavia porcellus, UniProt Q8VH26). The assay can be described thus: In vitro ability to contract isolated guinea pig ileum was used to estimate M2/M3 agonist effect. It is filed as functional, tissue-based.
The nature of assay [14]: In vitro binding affinity for muscarinic receptors by displacing [3H]quinuclidinyl benzilate binding on rat brain homogenate. It is filed as tissue-based.
For assay [15], the target named is Muscarinic acetylcholine receptor. The assay can be described thus: In vitro binding affinity for muscarinic receptors by displacing [3H]quinuclidinyl benzilate binding on rat brain stem homogenate. It is filed as tissue-based.
Assay [16] addresses T2, Muscarinic acetylcholine receptor M3. The assay can be described thus: In vitro ability to contract isolated guinea pig ileum was used to estimate M3 agonist effect. The format is functional, tissue-based.
For assay [17], the target named is T1, Muscarinic acetylcholine receptor M1. The assay can be described thus: In vitro ability to depolarize isolated rat superior cervical ganglion was used to estimate their M1 agonistic effect. The format is functional, tissue-based. The method in brief:
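Because the concentration–response curve is biphasic, EC50 is given as equal to or greater than the calculated value. Apparent efficacy (RM) is maximum effect relative to muscarine's maximum on separate ganglia. Values are means of three to seven separate experiments.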

Assay [18] can be described thus: In vitro binding affinity for muscarinic receptor by displacing[ H]Quinuclidinyl benzilate binding on rat brain stem homogenate. The format is tissue-based. A digest of the protocol:
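Rat brainstem homogenate; displacement of [3H]quinuclidinyl benzilate (0.12 nM). Five test concentrations in triplicate spanning 3 decades, two complete curves. IC50 read from hand-drawn log concentration–response curves and converted to Ki by Cheng–Prusoff using KD 9.7 pM from Scatchard analysis.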

T2 sequence (Q8VH26 whole entry): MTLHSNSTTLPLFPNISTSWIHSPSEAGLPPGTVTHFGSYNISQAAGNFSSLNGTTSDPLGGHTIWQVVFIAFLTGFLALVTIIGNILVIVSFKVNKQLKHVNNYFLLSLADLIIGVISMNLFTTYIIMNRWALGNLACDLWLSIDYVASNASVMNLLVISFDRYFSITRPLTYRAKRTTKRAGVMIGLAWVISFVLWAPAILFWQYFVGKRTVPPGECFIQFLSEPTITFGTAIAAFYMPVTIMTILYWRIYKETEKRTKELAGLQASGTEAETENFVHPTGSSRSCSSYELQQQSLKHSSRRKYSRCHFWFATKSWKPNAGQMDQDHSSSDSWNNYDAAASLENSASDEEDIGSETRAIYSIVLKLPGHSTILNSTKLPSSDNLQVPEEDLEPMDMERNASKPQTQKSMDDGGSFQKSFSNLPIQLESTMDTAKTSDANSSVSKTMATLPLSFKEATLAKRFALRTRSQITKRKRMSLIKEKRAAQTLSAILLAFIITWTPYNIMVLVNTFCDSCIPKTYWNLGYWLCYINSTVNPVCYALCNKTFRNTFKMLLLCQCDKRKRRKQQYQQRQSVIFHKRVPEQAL

As to `CCn1ncc(C2=CCCNC2)n1`, the Ki in [1] amounted to 290 nM; in assay [3], 170 nM; in assay [4], 3.7 nM; in [5], 120 nM. The concentration giving a half-maximal response (EC50) is at least 650 nM in assay [2], 770 nM in [7] and 270 nM in assay [8]. Moreover, the results for the Ratio in the assay filed under Rattus norvegicus [6] and in the assay listed under Rattus norvegicus [9] were 78 and 1.4, respectively.

Regarding `C=CCn1ncc(C2CCCNC2)n1` (stereo in doubt; (-)-15b) [listing 1 of 2 here], the Ki in assay [1] was determined as 530 nM; in assay [3], 310 nM; in assay [4] it was 37 nM; in assay [5] it was 170 nM. The EC50 was above 2500 nM in [2] and 840 nM in assay [8].

As for `CCn1nnc(C2=CCCN(C)C2)n1` [ALVAMELINE], the Ki in assay [1] came to 430 nM; in [3], 340 nM; in assay [4], 9.2 nM; in [5], 36 nM. Also, the EC50 in assay [2] was at least 2000 nM. The ED50 in [10], in [11] and in [12] was above 120 µmol/kg in each case.

As to `C=CCn1ncc(C2CCCNC2)n1` (single isomer, unassigned; (+)) [listing 1 of 2 here], the Ki in assay [1] turned out to be 190 nM; in assay [3], 330 nM; in [4], 45 nM; in assay [5] it was 210 nM. Besides, the EC50 was above 3400 nM in assay [2], 4300 nM in assay [7] and 680 nM in assay [8].

Turning to `C=CCn1ncc(C2CCCNC2)n1` (stereo in doubt; (-)-15b) [listing 2 of 2 here], the Ratio in the assay filed under Rattus norvegicus [6] came to 14; in the assay listed under Rattus norvegicus [9] it was 1.8. Further, the ED50 in assay [10], in [11] and in [12] was above 130 µmol/kg each time.

Regarding `C=CCn1ncc(C2CCCNC2)n1` (racemic) [listing 1 of 2 here], the Ratio in the assay listed under Rattus norvegicus [6] was determined as 36; in the assay listed under Rattus norvegicus [9] it was 3. Besides, the values for the ED50 in assay [10], in assay [11] and in assay [12] were above 350 µmol/kg, 320 µmol/kg and above 350 µmol/kg, respectively.

`C[N+](C)(C)CC#CCOC(=O)Nc1cccc(Cl)c1.[Cl-]`: the EC50 in assay [13] is 6500 nM; in [2], at least 3900 nM. The Ki was 500 nM in assay [14], 460 nM in assay [15], 18 nM in assay [4] and 600 nM in assay [5]. The Ratio in the assay listed under Rattus norvegicus [6] amounted to 28; in the assay filed under Rattus norvegicus [9], 0.8. The ED50 in assay [10], in [11] and in assay [12] was above 63 µmol/kg each time.

For `CCn1ncc(C2=CCCN(C)C2)n1`, the Ki came to 110 nM in assay [1], 61 nM in [3], 1.7 nM in assay [4] and 24 nM in [5]. Moreover, the 50% effective concentration (EC50) in assay [2] was above 1200 nM; in [7], 940 nM; in assay [8], above 51000 nM. Moreover, the Ratio in the assay listed under Rattus norvegicus [6] was 65; in the assay filed under Rattus norvegicus [9] it was 2.5.

For `CCn1nnc(C2=CCCNC2)n1`, the inhibitory constant (Ki) is 1600 nM in [1], 280 nM in assay [3], 23 nM in [4] and 960 nM in assay [5]. For the same compound, the EC50 was 6400 nM in assay [16] and at least 3300 nM in assay [17].

As to `C=CCn1ncc(C2CCCNC2)n1` (racemic) [listing 2 of 2 here], the Ki in assay [1] is 910 nM; in assay [3], 300 nM; in assay [4], 25 nM; in assay [5], 100 nM. In addition, the EC50 in [13] is 4400 nM; in assay [2] it was above 2800 nM; in [8] it was 1100 nM.

`CCN1C(=O)CC2(CCN(C)CC2)C1=O`: the Ki in [1] is 690 nM; in [3], 400 nM; in assay [4], 14 nM; in [5], 400 nM. In addition, the EC50 in assay [2] was at least 1100 nM; in [7] it was 430 nM; in [8] it was 400 nM. Also, the Ratio in the assay filed under Rattus norvegicus [6] was determined as 49; in the assay listed under Rattus norvegicus [9], 1.

Take `CN1CCC=C(c2cnn(C)n2)C1`: the Ki turned out to be 280 nM in assay [1], 160 nM in assay [3], 0.78 nM in [4] and 35 nM in assay [5]. The EC50 in assay [2] is at least 430 nM; in assay [7], 130 nM. Also, the Ratio in the assay filed under Rattus norvegicus [6] came out at 360; in the assay filed under Rattus norvegicus [9], 4.5.

Regarding `C=CCn1ncc(C2CCCNC2)n1` (single isomer, unassigned; (+)) [listing 2 of 2 here], the Ratio stood at 4.2 in the assay filed under Rattus norvegicus [6] and 1.6 in the assay filed under Rattus norvegicus [9]. Further, the ED50 in [10], in [11] and in assay [12] was above 260 µmol/kg in each case.

In the case of `C#CCn1ncc(C2CCCNC2)n1` (single isomer, unassigned; (+)), the values for the Ratio in the assay listed under Rattus norvegicus [6] and in the assay filed under Rattus norvegicus [9] were 44 and 0.2, respectively. For the same compound, the results for the ED50 in [10], in assay [11] and in assay [12] were 32 µmol/kg, 7 µmol/kg and 23 µmol/kg, respectively.

For `C#CCn1ncc(C2CCCNC2)n1` (stereo in doubt; (-)-15c), the Ratio in the assay listed under Rattus norvegicus [6] was 35; in the assay listed under Rattus norvegicus [9], 0.2. In addition, the results for the 50% effective dose (ED50) in [10], in assay [11] and in assay [12] were 41 µmol/kg, 20 µmol/kg and 11 µmol/kg, respectively.

In the case of `C#CCn1ncc(C2CCCNC2)n1` (racemic), the Ratio in the assay listed under Rattus norvegicus [6] was determined as 130; in the assay listed under Rattus norvegicus [9], 1.5. The ED50 in assay [10] is 54 µmol/kg; in assay [11], 8.1 µmol/kg; in assay [12] it was 10 µmol/kg.

In the case of `CCCCCCCn1nnc(C2=CCCN(C)C2)n1`, the Ki is 140 nM in assay [1], 160 nM in assay [18], 120 nM in assay [4] and 37 nM in [5]. Besides, the Ratio worked out at 1.2 in the assay filed under Rattus norvegicus [6] and 4.3 in the assay filed under Rattus norvegicus [9].

Turning to `CCCCCCCCn1nnc(C2=CCCN(C)C2)n1`, the inhibitory constant (Ki) in [1] stood at 38 nM; in [3] it was 75 nM; in assay [4], 71 nM; in assay [5] it was 27 nM. Further, the results for the Ratio in the assay filed under Rattus norvegicus [6] and in the assay filed under Rattus norvegicus [9] were 0.5 and 2.8, respectively.
